The subject of series [1] is NQO1. Conditions: Sprague-Dawley rats; cited from earlier work.
The subject of series [2] is NAD(P)H quinone oxidoreductase (NQO1). In words: NQO1 activity in mammary gland of ACI rats. Conditions: 4 days. The series is classed as in vivo. The method, boiled down: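 Female ACI rats (n=6/group) were dosed 4 days: EB 1 mg/kg/day sc, alone or with the test compound at 80 mg/kg/day sc or extracts at 2 g/kg/day by gavage. Sesame oil or corn oil/PEG was the vehicle. Frozen mammary tissue was homogenized; NQO1 activity was read at 610 nm in clear supernatant (30 µg protein). Results are fold induction relative to control; mean ± SEM.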

In series [3] the test system is CYP1A1. Nature of the series: CYP1A1 mRNA expression in mammary tissue, RT-qPCR. Conditions: ACI rats, 4 days. The series is classed as in vivo. In outline:
(§1)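 Female ACI rats (5 weeks old, acclimated 1 week, phytoestrogen-free AIN-76A diet, n=6/group) received sc EB 1 mg/kg/day, sc test compound 80 mg/kg/day or gavaged extracts 2 g/kg/day for 4 days. Vehicles were sesame oil sc, or 50% corn oil with 50% PEG/H2O by gavage. Rats were killed day 5; mammary mRNA was measured by TaqMan RT-qPCR with ACTB probe; mean ± SEM, ANOVA/Dunnett or t-test.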

Series [4] deals with NAD(P)H quinone oxidoreductase (NQO1). Nature of the series: NQO1 activity in liver tissue of ACI rats. The class given is in vivo. Conditions: EB 1 mg/kg/day sc, 4 days, vs vehicle.
For series [5], the system named is CYP1B1. In words: CYP1B1 mRNA expression in mammary tissue, RT-qPCR. The class given is in vivo. Conditions: ACI rats, 4 days. The method, boiled down:
as §1
For orientation: Real-time PCR tracks product formation cycle by cycle.

Series [6] can be described thus: LicA metabolites in serum, liver and mammary gland, UHPLC-MS/MS. The series is classed as in vivo. Conditions: ACI rats, sc administration of LicA. In outline:
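ACI rats got the test compound sc at 80 mg/kg/day with EB 1 mg/kg/day sc for 4 days and were killed day 5. Serum, and liver or mammary homogenates in 70% aqueous methanol with 0.1% formic acid, were spiked with naringenin. They were precipitated with ice-cold ACN (15 min, 13000 x g, 4 °C), dried under nitrogen and reconstituted in 20% ACN. Metabolites were profiled by UHPLC-MS/MS on C18.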

A further series has as its system XRE-luciferase reporter. Conditions: HepG2 cells; cited from earlier work.
The subject of series [7] is P450 3A4. Conditions: HepG2 cells; cited from earlier work.
In series [8] the test system is CYP1B1. The class given is cell-based, human. Conditions: MCF-10A cells, compound 20 µM, 24 h; for Induction of CYP1B1 expression: relative to control.
The format of series [9] is in vivo. Conditions: ACI rats after GG or GI 2 g/kg/day gavage + EB for 4 days. The method, boiled down: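 Female ACI rats (n=6/group) got extracts 2 g/kg/day by gavage plus sc EB 1 mg/kg/day for 4 days. Serum, liver and mammary homogenates (70% aqueous methanol, 0.1% formic acid) were spiked with naringenin internal standard and protein-precipitated with ice-cold ACN. Supernatant was dried, taken up in 20% ACN and analysed by UHPLC-MS/MS, negative ESI, SRM. Extracts were run at 10 μg/mL in 50% methanol.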

The next series concerns P450 1A2. Conditions: cited from earlier work.
The test system of series [10] is CYP1A1. The class given is cell-based, human. Conditions: MCF-10A cells, compound 20 µM, 24 h; for Increase of CYP1A1 expression: relative to control.
In series [11] the test system is estrogen oxidative metabolism (2-MeOE1). In words: 2-MeOE1 in serum by LC-MS/MS. The class given is in vivo. Conditions: ACI rats, 4 days, co-administered with EB 1 mg/kg/day; GG, GI 2 g/kg/day, LicA 80 mg/kg/day.
Series [12] has as its system P450 3A4. Conditions: cited from earlier work.
A further series relates to E2/E1 levels. In words: E2/E1 levels in serum by LC-MS/MS. The series is classed as in vivo. Conditions: ACI rats, 4 days, co-administered with EB.
Series [13] deals with estrogen oxidative metabolism. Conditions: MCF-10A cells; cited from earlier work.
Series [14] deals with NQO1. Conditions: cited from earlier work.
The test system of series [15] is CYP1A1. Conditions: female Sprague-Dawley rats; cited from earlier work.
In series [16] the test system is NQO1. Conditions: previous in vitro studies; cited from earlier work.
Series [17] has as its system NQO1. Conditions: Sprague-Dawley rats; cited from earlier work. This is another data set of the same source.
[18] abbreviates: with EB, GG, GI 2 g/kg/day, LicA 80 mg/kg/day.

Structures are written as SMILES.

In the case of `O=c1cc(-c2ccc(Br)cc2)oc2ccccc12` [4’bromoflavone], the “NQO1 induction in liver tissues” value with NQO1 [1] is reported as “significant NQO1 induction”.

Turning to `C[C@]12CC[C@@H]3c4ccc(OC(=O)c5ccccc5)cc4CC[C@H]3[C@@H]1CC[C@@H]2O` [EB, estradiol benzoate, reference compound], the “Effect of EB on NQO1 activity in the mammary gland” value in [2] (EB 1 mg/kg/day, vs vehicle) is on record as “slightly reduced”. Moreover, the “CYP1A1 expression in mammary tissue, fold lower than the vehicle control group” value with CYP1A1 [3] (EB 1 mg/kg/day) was found to be 3 fold. In addition, the “Effect of EB alone on NQO1 activity in liver tissue” value in series [4] was “did not affect the NQO1 activity significantly”. For the same molecule, the “CYP1B1 expression in mammary tissue, fold lower than the vehicle control group” value in the series with CYP1B1 [5] (EB 1 mg/kg/day) came to 5 fold.

Regarding `C=CC(C)(C)c1cc(/C=C/C(=O)c2ccc(O)cc2)c(OC)cc1O` [LicA, licochalcone A], in [6], the “GSH conjugate in the liver” value is “major metabolite”; the “GSH conjugate in the serum and mammary tissues” value is given as “minor metabolite”; the “Main metabolism in serum, liver and mammary tissues” value is “glucuronidation reactions dominated”; the “Sulfation in mammary tissue” value is given as “not detectable”. In series [6], the “Sulfation in serum and liver” value is “minor”. In addition, the XRE-luciferase reporter activity result in the series on XRE-luciferase reporter is on record as “inhibited”. Besides, the “Induction of NQO1 activity in mammary tissue” value in [2] (co-treatment with EB, GG, GI 2 g/kg/day, LicA 80 mg/kg/day) is “No induction”. Further, in the series with CYP1A1 [3] (setting [18]), the “Upregulation of CYP1A1 in mammary tissue compared to the EB treatment group” value is listed as “no statistical difference”. Also, the “P450 3A4 gene expression” value in the series with P450 3A4 [7] is “decreased”. In addition, the “Down-regulation of CYP1B1 expression in mammary tissue compared to the EB treatment group” value in the series with CYP1B1 [5] (setting [18]) is “no statistical difference”. Moreover, the “CYP1B1 expression, fold lower than basal levels” value with CYP1B1 [8] was found to be 10 fold. Moreover, the “Presence in liver and mammary tissues (qualitative)” value (shortened to “Presence”) in series [9] was “available”. For the same molecule, the “Inhibition of P450 1A2 activity” value in the series on P450 1A2 is “moderately inhibited”. In the series with CYP1A1 [10], the “CYP1A1 expression, fold lower than basal levels” value amounted to 34 fold. Also, in series [11], the “Reduction of 2-MeOE1 in serum, of the EB treatment group” value was roughly 70%. Besides, the “Inhibition of P450 3A4 activity” value with P450 3A4 [12] was “moderately inhibited”. Also, in the series with E2/E1 levels, the “Effect on E2/E1 levels in serum” value is recorded as “only slightly influenced”. Also, the “Effect on estrogen oxidative metabolism” value in series [13] was “inhibited”.

As to `O=C(/C=C/c1ccc(O)cc1)c1ccc(O)cc1O` [LigC, isoliquiritigenin], in the series with NQO1 [14], the “Induction of NQO1 activity in in vivo models” value was “didn’t induce”. Moreover, the “Increase of CYP1A1 levels in mammary tissues” value in the series with CYP1A1 [15] was 6.84 fold. Besides, the “Induction of CYP1B1 expression” value in the series on CYP1B1 [8] was found to be 2.5 fold. The “Presence” value in series [9] is recorded as “available”. In addition, in the series with P450 1A2, the “Inhibition of P450 1A2 activity” value is reported as “weakly”. Further, the “Increase of CYP1A1 expression” value with CYP1A1 [10] was 4 fold. Besides, the “Inhibition of P450 3A4 activity” value in the series on P450 3A4 [12] is “weakly”. In series [13], the “Effect on estrogen oxidative metabolism” value is “increase”.

For `O=C1C[C@@H](c2ccc(O)cc2)Oc2cc(O)ccc21` [LigF, liquiritigenin], the “Effect on NQO1 activity in vitro” value in the series with NQO1 [16] was “no effect”. In addition, in the series with CYP1B1 [8], the “Induction of CYP1B1 expression” value is reported as 2 fold. Moreover, the “Presence” value in series [9] is “available”. For the same molecule, in the series with CYP1A1 [10], the “Increase of CYP1A1 expression” value is given as “did not affect”. Besides, the “Effect on estrogen oxidative metabolism” value in [13] is given as “no effect”.

As for `CC1(C)C=Cc2c(ccc3c2OC[C@@H](c2ccc(O)cc2O)C3)O1` [glabridin], in series [9], the “Presence” value was “not detected”. Further, in the series with P450 1A2, the “Inhibition of P450 1A2 activity” value was “weakly”. Further, in the series with P450 3A4 [12], the “Inhibition of P450 3A4 activity” value was “weakly”.

`COc1cc(O)c(CC=C(C)C)c(O)c1C(=O)/C=C/c1ccc(O)cc1` [xanthohumol]: in the series on NQO1 [1], the “NQO1 induction in liver tissues” value is given as “significant NQO1 induction”. In the series with NQO1 [17], the “NQO1 induction in the mammary gland” value is “no NQO1 induction”.

Source of the values: article PMC6435032 (Cancer prevention research (Philadelphia, Pa.), 2018).
